Measurements taken from ChEMBL document CHEMBL1140069, “In vitro antifungal activity of polyfunctionalized 2-(hetero)arylquinolines prepared through imino Diels-Alder reactions” (2008).
≈ marks a conversion by molar mass, not a printed value.

What was measured:
Assay type in all cases: functional
Aspergillus niger = assay: Antifungal activity against Aspergillus niger ATCC 9029 after 48 hrs by broth microdilution technique; conditions: ATCC 9029, 48 h
Outline: (§1)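 CLSI broth microdilution: M-27 A2 for yeasts and M-38 A for filamentous fungi. Medium is RPMI-1640 buffered to pH 7.0 with MOPS. Compound is diluted twofold from 250 to 0.98, final DMSO ≤2%. Inoculum is 1–5 × 10³ CFU/mL. Plates are incubated at 35 °C in a moist, dark chamber and read visually at 48 h. MIC100 is the lowest concentration giving total growth inhibition versus drug-free control.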

[1] = test system: Trichophyton mentagrophytes; assay: Antifungal activity against Trichophyton mentagrophytes ATCC 9972 after 48 hrs by broth microdilution technique; conditions: ATCC 9972, 48 h; outline: as §1
Cryptococcus neoformans = assay: Antifungal activity against Cryptococcus neoformans ATCC 32264 after 48 hrs by broth microdilution technique; conditions: ATCC 32264, 48 h; outline: as §1
Candida albicans = assay: Antifungal activity against Candida albicans ATCC 10231 after 48 hrs by broth microdilution technique; conditions: ATCC 10231, 48 h; outline: as §1
Aspergillus flavus = assay: Antifungal activity against Aspergillus flavus ATCC 9170 after 48 hrs by broth microdilution technique; conditions: ATCC 9170, 48 h; outline: as §1
Saccharomyces cerevisiae = assay: Antifungal activity against Saccharomyces cerevisiae ATCC 9763 after 48 hrs by broth microdilution technique; conditions: ATCC 9763, 48 h; outline: as §1
Nannizzia gypsea = assay: Antifungal activity against Microsporum gypseum C115 after 48 hrs by broth microdilution technique; outline: as §1
Aspergillus fumigatus = assay: Antifungal activity against Aspergillus fumigatus ATTC 26934 after 48 hrs by broth microdilution technique; outline: as §1
Trichophyton rubrum = assay: Antifungal activity against Trichophyton rubrum C110 after 48 hrs by broth microdilution technique; conditions: read-out: MIC; outline: as §1

MIC (Aspergillus niger)	MIC [1]	MIC (Cryptococcus neoformans)	MIC (Candida albicans)	MIC (Aspergillus flavus)	MIC (Saccharomyces cerevisiae)	MIC (Nannizzia gypsea)	MIC (Aspergillus fumigatus)	MIC (Trichophyton rubrum)	SMILES
> 250 µg/mL	> 250 µg/mL	> 250 µg/mL	> 250 µg/mL	> 250 µg/mL	> 250 µg/mL	> 250 µg/mL	> 250 µg/mL	> 250 µg/mL	c1ccc2nc(-c3ccc4c(c3)OCO4)ccc2c1
> 250 µg/mL	> 250 µg/mL	> 250 µg/mL	> 250 µg/mL	> 250 µg/mL	> 250 µg/mL	> 250 µg/mL	> 250 µg/mL	> 250 µg/mL	Cc1cc(C)c2ccc(-c3ccccc3)nc2c1
> 250 µg/mL	125 µg/mL (≈ 555 µM)	> 250 µg/mL	> 250 µg/mL	> 250 µg/mL	> 250 µg/mL	125 µg/mL (≈ 555 µM)	> 250 µg/mL	125 µg/mL (≈ 555 µM)	COc1ccc2nc(-c3ccco3)ccc2c1
> 250 µg/mL	250 µg/mL (≈ 1140 µM)	250 µg/mL (≈ 1140 µM)	> 250 µg/mL	> 250 µg/mL	> 250 µg/mL	250 µg/mL (≈ 1140 µM)	> 250 µg/mL	250 µg/mL (≈ 1140 µM)	Cc1ccc2nc(-c3ccccc3)ccc2c1
> 250 µg/mL	250 µg/mL (≈ 1070 µM)	> 250 µg/mL	> 250 µg/mL	> 250 µg/mL	> 250 µg/mL	250 µg/mL (≈ 1070 µM)	> 250 µg/mL	250 µg/mL (≈ 1070 µM)	CCc1ccc2nc(-c3ccccc3)ccc2c1
> 250 µg/mL	12.5 µg/mL (≈ 41.8 µM)	250 µg/mL (≈ 836 µM)	> 250 µg/mL	> 250 µg/mL	> 250 µg/mL	12.5 µg/mL (≈ 41.8 µM)	> 250 µg/mL	12.5 µg/mL (≈ 41.8 µM)	Cc1cc(-c2cccnc2)nc2ccc(Br)cc12
> 250 µg/mL	> 250 µg/mL	> 250 µg/mL	> 250 µg/mL	> 250 µg/mL	> 250 µg/mL	> 250 µg/mL	> 250 µg/mL	> 250 µg/mL	COc1cc(OC)c2nc(-c3ccc4c(c3)OCO4)ccc2c1
> 250 µg/mL	> 250 µg/mL	> 250 µg/mL	> 250 µg/mL	> 250 µg/mL	> 250 µg/mL	> 250 µg/mL	> 250 µg/mL	> 250 µg/mL	O=[N+]([O-])c1cccc(-c2ccc3cc(Cl)ccc3n2)c1
> 250 µg/mL	250 µg/mL (≈ 1120 µM)	> 250 µg/mL	> 250 µg/mL	> 250 µg/mL	> 250 µg/mL	250 µg/mL (≈ 1120 µM)	> 250 µg/mL	250 µg/mL (≈ 1120 µM)	Fc1ccc2nc(-c3ccccc3)ccc2c1
> 250 µg/mL	125 µg/mL (≈ 491 µM)	> 250 µg/mL	> 250 µg/mL	> 250 µg/mL	> 250 µg/mL	125 µg/mL (≈ 491 µM)	> 250 µg/mL	125 µg/mL (≈ 491 µM)	Nc1cccc(-c2ccc3cc(Cl)ccc3n2)c1
> 250 µg/mL	> 250 µg/mL	> 250 µg/mL	> 250 µg/mL	> 250 µg/mL	> 250 µg/mL	> 250 µg/mL	> 250 µg/mL	> 250 µg/mL	Clc1ccc2nc(-c3ccco3)ccc2c1
> 250 µg/mL	> 250 µg/mL	> 250 µg/mL	> 250 µg/mL	> 250 µg/mL	> 250 µg/mL	> 250 µg/mL	> 250 µg/mL	> 250 µg/mL	CCc1ccc2nc(-c3cccc([N+](=O)[O-])c3)ccc2c1
> 250 µg/mL	250 µg/mL (≈ 1130 µM)	> 250 µg/mL	> 250 µg/mL	> 250 µg/mL	> 250 µg/mL	125 µg/mL (≈ 565 µM)	> 250 µg/mL	125 µg/mL (≈ 565 µM)	Oc1ccc2nc(-c3ccccc3)ccc2c1
> 250 µg/mL	> 250 µg/mL	> 250 µg/mL	> 250 µg/mL	> 250 µg/mL	> 250 µg/mL	> 250 µg/mL	> 250 µg/mL	> 250 µg/mL	Clc1ccc2nc(-c3ccccc3)ccc2c1
> 250 µg/mL	> 250 µg/mL	> 250 µg/mL	> 250 µg/mL	> 250 µg/mL	> 250 µg/mL	> 250 µg/mL	> 250 µg/mL	> 250 µg/mL	COc1ccc2nc(-c3cccs3)ccc2c1
> 250 µg/mL	12.5 µg/mL (≈ 57 µM)	250 µg/mL (≈ 1140 µM)	> 250 µg/mL	> 250 µg/mL	> 250 µg/mL	12.5 µg/mL (≈ 57 µM)	> 250 µg/mL	25 µg/mL (≈ 114 µM)	Cc1cc(-c2ccccc2)nc2ccccc12
> 250 µg/mL	> 250 µg/mL	> 250 µg/mL	> 250 µg/mL	> 250 µg/mL	> 250 µg/mL	> 250 µg/mL	> 250 µg/mL	> 250 µg/mL	COc1ccc2nc(-c3ccc4c(c3)OCO4)ccc2c1
> 250 µg/mL	> 250 µg/mL	> 250 µg/mL	> 250 µg/mL	> 250 µg/mL	> 250 µg/mL	> 250 µg/mL	> 250 µg/mL	> 250 µg/mL	CCc1cccc2c(C)cc(-c3ccncc3)nc12
> 250 µg/mL	250 µg/mL (≈ 1000 µM)	125 µg/mL (≈ 501 µM)	> 250 µg/mL	> 250 µg/mL	> 250 µg/mL	250 µg/mL (≈ 1000 µM)	> 250 µg/mL	250 µg/mL (≈ 1000 µM)	c1ccc(-c2ccc3cc4c(cc3n2)OCO4)cc1
> 250 µg/mL	> 250 µg/mL	> 250 µg/mL	> 250 µg/mL	> 250 µg/mL	> 250 µg/mL	> 250 µg/mL	> 250 µg/mL	> 250 µg/mL	Cc1cc(-c2ccncc2)nc2c(C(C)C)ccc([N+](=O)[O-])c12
> 250 µg/mL	> 250 µg/mL	> 250 µg/mL	> 250 µg/mL	> 250 µg/mL	> 250 µg/mL	> 250 µg/mL	> 250 µg/mL	> 250 µg/mL	Cc1ccc2nc(-c3ccc4c(c3)OCO4)ccc2c1
> 250 µg/mL	> 250 µg/mL	> 250 µg/mL	> 250 µg/mL	> 250 µg/mL	> 250 µg/mL	> 250 µg/mL	> 250 µg/mL	> 250 µg/mL	O=[N+]([O-])c1cccc(-c2ccc3cc(F)ccc3n2)c1
> 250 µg/mL	> 250 µg/mL	> 250 µg/mL	> 250 µg/mL	> 250 µg/mL	> 250 µg/mL	> 250 µg/mL	> 250 µg/mL	> 250 µg/mL	Cc1ccc([N+](=O)[O-])c2c(C)cc(-c3ccncc3)nc12
> 250 µg/mL	> 250 µg/mL	> 250 µg/mL	> 250 µg/mL	> 250 µg/mL	> 250 µg/mL	> 250 µg/mL	> 250 µg/mL	> 250 µg/mL	Clc1ccc2nc(-c3cccs3)ccc2c1
> 250 µg/mL	> 250 µg/mL	> 250 µg/mL	> 250 µg/mL	> 250 µg/mL	> 250 µg/mL	> 250 µg/mL	> 250 µg/mL	> 250 µg/mL	CCc1ccc2ccc(-c3ccc4c(c3)OCO4)nc2c1
> 250 µg/mL	> 250 µg/mL	> 250 µg/mL	> 250 µg/mL	> 250 µg/mL	> 250 µg/mL	> 250 µg/mL	> 250 µg/mL	> 250 µg/mL	O=[N+]([O-])c1ccc2nc(-c3ccccc3)ccc2c1
